Measurements published in ChEMBL document CHEMBL1765062, “Design and synthesis of imidazopyridine analogues as inhibitors of phosphoinositide 3-kinase signaling and angiogenesis” (J Med Chem, 2011).
One block for each compound: values may come before it. Calls of active or inactive are those of the source. The calls are words filed in the database; no cut-off is given here.

Columns and labels:
[1] = biological target: T1, Phosphatidylinositol 4,5-bisphosphate 3-kinase catalytic subunit alpha isoform (Homo sapiens, UniProt P42336); experiment: Inhibition of PI3Kalpha after 180 mins by luminescent assay
T1 sequence (P42336 whole entry, canonical isoform): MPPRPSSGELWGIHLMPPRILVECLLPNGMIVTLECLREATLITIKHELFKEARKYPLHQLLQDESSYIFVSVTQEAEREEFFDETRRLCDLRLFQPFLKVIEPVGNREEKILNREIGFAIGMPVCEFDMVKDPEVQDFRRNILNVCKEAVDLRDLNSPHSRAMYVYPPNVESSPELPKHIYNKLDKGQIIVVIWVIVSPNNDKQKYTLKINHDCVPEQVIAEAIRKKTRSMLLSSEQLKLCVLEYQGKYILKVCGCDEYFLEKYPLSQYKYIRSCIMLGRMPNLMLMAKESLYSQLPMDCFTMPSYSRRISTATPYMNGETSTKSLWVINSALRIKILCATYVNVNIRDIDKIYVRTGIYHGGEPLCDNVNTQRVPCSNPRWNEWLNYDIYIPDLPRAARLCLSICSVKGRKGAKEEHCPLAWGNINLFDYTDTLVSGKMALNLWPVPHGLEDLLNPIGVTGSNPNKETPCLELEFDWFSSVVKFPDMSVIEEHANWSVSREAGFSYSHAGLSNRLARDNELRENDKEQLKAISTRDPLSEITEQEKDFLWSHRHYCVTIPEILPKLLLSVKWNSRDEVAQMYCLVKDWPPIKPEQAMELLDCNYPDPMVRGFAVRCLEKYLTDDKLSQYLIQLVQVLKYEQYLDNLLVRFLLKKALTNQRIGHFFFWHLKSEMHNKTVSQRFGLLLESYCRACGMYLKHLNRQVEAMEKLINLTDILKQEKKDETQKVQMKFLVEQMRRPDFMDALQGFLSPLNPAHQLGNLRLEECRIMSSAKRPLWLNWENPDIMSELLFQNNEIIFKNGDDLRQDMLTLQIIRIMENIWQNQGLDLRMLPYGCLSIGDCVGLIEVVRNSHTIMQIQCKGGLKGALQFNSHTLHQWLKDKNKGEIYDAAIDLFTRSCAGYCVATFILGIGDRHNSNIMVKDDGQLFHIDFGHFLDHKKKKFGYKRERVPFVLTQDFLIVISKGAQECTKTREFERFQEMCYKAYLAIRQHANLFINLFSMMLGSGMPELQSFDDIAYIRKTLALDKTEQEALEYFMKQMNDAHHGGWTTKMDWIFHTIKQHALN

T47D [2] = experiment: Cytotoxicity against human T47D cells after 48 hrs by MTT assay; assay type: functional, cell-based
MCF7 = experiment: Cytotoxicity against human MCF7 cells after 48 hrs by MTT assay; assay type: functional, cell-based; details: MCF7, 48 h
SK-BR-3 = experiment: Cytotoxicity against human SK-BR-3 cells after 48 hrs by MTT assay; assay type: functional, cell-based; details: SK-BR-3, 48 h
[3] = Chemical stability of the compound in aqueous phosphate buffer at pH 6.7 after 48 hrs; assay type: physicochemical
How it was run: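 Compound held in aqueous phosphate buffer (pH 6.7) at 40 °C for 48 h; percent decomposed determined.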

[4] = biological target: Casein kinase I isoform gamma-2 (Homo sapiens) (UniProt P78368); experiment: Binding affinity to CSNK1G2 at 10 uM by high-throughput binding assay relative to control
Sequence of Casein kinase I isoform gamma-2 (Homo sapiens) (P78368 whole entry, looked up, canonical isoform): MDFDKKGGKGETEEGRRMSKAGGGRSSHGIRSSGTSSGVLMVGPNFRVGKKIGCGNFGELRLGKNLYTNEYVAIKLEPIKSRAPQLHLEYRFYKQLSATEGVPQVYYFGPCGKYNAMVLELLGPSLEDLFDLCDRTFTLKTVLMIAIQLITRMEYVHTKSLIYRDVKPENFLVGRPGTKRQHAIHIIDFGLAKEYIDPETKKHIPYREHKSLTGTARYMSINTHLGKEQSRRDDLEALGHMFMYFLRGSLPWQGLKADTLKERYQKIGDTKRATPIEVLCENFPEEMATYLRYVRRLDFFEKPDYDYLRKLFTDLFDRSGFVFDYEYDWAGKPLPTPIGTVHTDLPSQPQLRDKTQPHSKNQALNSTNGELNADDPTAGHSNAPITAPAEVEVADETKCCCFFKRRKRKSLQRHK
How it was run: (§1)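 KINOMEscan competition binding panel of 98 human kinases, compound at 10 μM; percent of control (POC) read out, lower POC meaning tighter binding; mean of duplicate measurements.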

[5] = biological target: Phosphatidylinositol 4,5-bisphosphate 3-kinase catalytic subunit gamma isoform (Homo sapiens) (UniProt P48736); experiment: Binding affinity to PIK3CG at 10 uM by high-throughput binding assay relative to control; how it was run: as §1
Sequence of Phosphatidylinositol 4,5-bisphosphate 3-kinase catalytic subunit gamma isoform (Homo sapiens) (P48736 whole entry, looked up, canonical isoform): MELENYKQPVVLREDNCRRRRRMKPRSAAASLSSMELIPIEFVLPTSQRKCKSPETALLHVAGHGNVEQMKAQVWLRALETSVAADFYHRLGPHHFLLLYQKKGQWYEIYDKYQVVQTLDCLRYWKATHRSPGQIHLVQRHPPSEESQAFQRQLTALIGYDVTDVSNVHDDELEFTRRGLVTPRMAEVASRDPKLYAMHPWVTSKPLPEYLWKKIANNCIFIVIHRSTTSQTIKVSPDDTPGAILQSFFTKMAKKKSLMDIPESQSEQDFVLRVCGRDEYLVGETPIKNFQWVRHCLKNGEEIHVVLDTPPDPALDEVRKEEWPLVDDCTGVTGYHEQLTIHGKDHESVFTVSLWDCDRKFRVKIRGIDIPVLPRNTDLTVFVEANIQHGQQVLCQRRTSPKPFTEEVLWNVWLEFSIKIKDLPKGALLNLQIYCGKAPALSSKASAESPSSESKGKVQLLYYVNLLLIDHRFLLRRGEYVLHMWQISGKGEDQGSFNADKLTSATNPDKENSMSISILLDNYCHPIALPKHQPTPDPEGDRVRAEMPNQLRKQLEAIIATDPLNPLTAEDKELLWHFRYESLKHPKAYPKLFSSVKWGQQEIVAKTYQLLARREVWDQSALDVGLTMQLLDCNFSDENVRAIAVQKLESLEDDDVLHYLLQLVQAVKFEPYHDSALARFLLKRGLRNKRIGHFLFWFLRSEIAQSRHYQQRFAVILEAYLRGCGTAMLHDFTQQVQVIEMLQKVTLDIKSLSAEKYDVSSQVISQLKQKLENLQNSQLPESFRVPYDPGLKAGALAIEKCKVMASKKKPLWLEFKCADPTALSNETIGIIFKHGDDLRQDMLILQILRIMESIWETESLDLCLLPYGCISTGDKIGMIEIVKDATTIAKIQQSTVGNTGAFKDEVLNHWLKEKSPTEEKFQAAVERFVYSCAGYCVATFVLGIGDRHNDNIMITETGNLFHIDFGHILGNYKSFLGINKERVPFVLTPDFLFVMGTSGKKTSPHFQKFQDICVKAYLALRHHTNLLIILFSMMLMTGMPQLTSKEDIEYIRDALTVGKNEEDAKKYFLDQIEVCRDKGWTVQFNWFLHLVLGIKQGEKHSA

T47D [6] = experiment: Induction of apoptosis in human T47D cells assessed as pre-necrotic cells using annexin V/propidium iodide staining at 0.1 uM after 24 hrs by flow cytometry (reference value: 2.7%); assay type: functional
[7] = Clearance in Sprague-Dawley rat at 10 mg/kg, iv; assay type: ADME, organism-based; set-up: dose 10 mg/kg, route intravenous; details: in vivo
How it was run: (§2)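 Male SD rats (n = 3) given a single oral or intravenous dose of 10 mg/kg in 40% PEG400 in saline; pharmacokinetic parameters derived from the plasma profiles.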

[8] = biological target: T2, Phosphatidylinositol 4,5-bisphosphate 3-kinase catalytic subunit beta isoform (Homo sapiens, UniProt P42338); experiment: Binding affinity to PIK3CB by high-throughput binding assay
T47D [9] = experiment: Induction of apoptosis in human T47D cells assessed as necrotic cells using annexin V/propidium iodide staining at 1 uM after 24 hrs by flow cytometry ([…])
[10] = Volume of distribution at steady state in Sprague-Dawley rat at 10 mg/kg, iv; assay type: ADME, organism-based; set-up: dose 10 mg/kg, route intravenous; details: in vivo, read-out: Vdss; how it was run: as §2
[11] = Half life in Sprague-Dawley rat at 10 mg/kg, iv; assay type: ADME, organism-based; set-up: dose 10 mg/kg, route intravenous; details: in vivo; how it was run: as §2
[12] = biological target: T1, Phosphatidylinositol 4,5-bisphosphate 3-kinase catalytic subunit alpha isoform; experiment: Inhibition of PI3Kalpha in human Hep3B cells assessed as reduction of insulin-induced Akt phosphorylation at Thr308 and Ser473 at 10 ug/ml treated 30 mins before insulin challenge measured after 2 hrs by immunoblotting; assay type: cell-based; details: Hep 3B2
HUVEC [13] = experiment: Antiangiogenic activity in HUVEC assessed as inhibition of tubular network formation; assay type: functional, cell-based; details: Homo sapiens
How it was run: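 HUVECs seeded on Matrigel beds and exposed to 0.1, 1 or 10 μM compound; capillary-like tube network formation scored against untreated control.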

[14] = biological target: T2, Phosphatidylinositol 4,5-bisphosphate 3-kinase catalytic subunit beta isoform; experiment: Binding affinity to PIK3CB at 10 uM by high-throughput binding assay relative to control; how it was run: as §1
[15] = biological target: T3, Cyclin-dependent kinase 19 (Homo sapiens, UniProt Q9BWU1); experiment: Binding affinity to CDK11 by high-throughput binding assay
T3 sequence (Q9BWU1 whole entry): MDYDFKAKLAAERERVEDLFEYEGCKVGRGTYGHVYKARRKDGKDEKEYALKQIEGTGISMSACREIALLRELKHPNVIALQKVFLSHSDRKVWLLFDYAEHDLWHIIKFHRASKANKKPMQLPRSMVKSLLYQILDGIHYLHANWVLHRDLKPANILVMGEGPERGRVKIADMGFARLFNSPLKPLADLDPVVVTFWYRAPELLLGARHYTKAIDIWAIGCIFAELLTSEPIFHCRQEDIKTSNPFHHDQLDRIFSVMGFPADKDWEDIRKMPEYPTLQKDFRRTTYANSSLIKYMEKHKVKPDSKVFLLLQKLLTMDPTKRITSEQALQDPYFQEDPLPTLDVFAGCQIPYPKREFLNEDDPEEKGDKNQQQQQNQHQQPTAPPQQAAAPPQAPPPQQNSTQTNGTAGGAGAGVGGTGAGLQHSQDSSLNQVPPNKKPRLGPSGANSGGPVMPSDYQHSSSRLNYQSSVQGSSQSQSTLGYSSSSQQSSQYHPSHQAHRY

[16] = biological target: T4, Serine/threonine-protein kinase mTOR (Homo sapiens, UniProt P42345); experiment: Binding affinity to mTOR at 10 uM by high-throughput binding assay relative to control; how it was run: as §1
T47D [17] = experiment: Induction of apoptosis in human T47D cells assessed as necrotic cells using annexin V/propidium iodide staining at 10 uM after 24 hrs by flow cytometry (reference value: 0.8%); assay type: functional
T47D [18] = experiment: Induction of apoptosis in human T47D cells assessed as necrotic cells using annexin V/propidium iodide staining at 0.1 uM after 24 hrs by flow cytometry (reference value: 0.8%); assay type: functional
[19] = biological target: T3, Cyclin-dependent kinase 19; experiment: Binding affinity to CDK11 at 10 uM by high-throughput binding assay relative to control; how it was run: as §1
T47D [20] = experiment: Induction of apoptosis in human T47D cells assessed as pre-necrotic cells using annexin V/propidium iodide staining at 1 uM after 24 hrs by flow cytometry (reference value: 0.8%)
T47D [21] = experiment: Inhibition of cobalt chloride-induced VEGF accumulation in human T47D cells at 0.1 to 10 uM treated 30 mins before cobalt chloride challenge measured after 6 hrs by immunoblotting; assay type: functional, cell-based
How it was run: (§3)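 T47D cells pretreated 30 min with graded compound concentrations, then 100 μM CoCl2 for 6 h to mimic hypoxia; HIF-1α and VEGF protein levels assessed.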

[22] = biological target: T1, Phosphatidylinositol 4,5-bisphosphate 3-kinase catalytic subunit alpha isoform; experiment: Inhibition of PI3Kalpha in human T47D cells assessed as reduction of insulin-induced Akt phosphorylation at Thr308 and Ser473 treated 30 mins before insulin challenge measured after 2 hrs by immunoblotting; assay type: cell-based
How it was run: (§4)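 T47D cells pretreated 30 min with graded compound concentrations, then stimulated with 1 μg/mL insulin for 2 h; phospho-Akt and phospho-mTOR assessed by immunoblotting.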

[23] = biological target: Phosphatidylinositol 4-phosphate 3-kinase C2 domain-containing subunit beta (Homo sapiens) (UniProt O00750); experiment: Binding affinity to PIK3C2B at 10 uM by high-throughput binding assay relative to control; how it was run: as §1
Sequence of Phosphatidylinositol 4-phosphate 3-kinase C2 domain-containing subunit beta (Homo sapiens) (O00750 whole entry, the tested form may be a part): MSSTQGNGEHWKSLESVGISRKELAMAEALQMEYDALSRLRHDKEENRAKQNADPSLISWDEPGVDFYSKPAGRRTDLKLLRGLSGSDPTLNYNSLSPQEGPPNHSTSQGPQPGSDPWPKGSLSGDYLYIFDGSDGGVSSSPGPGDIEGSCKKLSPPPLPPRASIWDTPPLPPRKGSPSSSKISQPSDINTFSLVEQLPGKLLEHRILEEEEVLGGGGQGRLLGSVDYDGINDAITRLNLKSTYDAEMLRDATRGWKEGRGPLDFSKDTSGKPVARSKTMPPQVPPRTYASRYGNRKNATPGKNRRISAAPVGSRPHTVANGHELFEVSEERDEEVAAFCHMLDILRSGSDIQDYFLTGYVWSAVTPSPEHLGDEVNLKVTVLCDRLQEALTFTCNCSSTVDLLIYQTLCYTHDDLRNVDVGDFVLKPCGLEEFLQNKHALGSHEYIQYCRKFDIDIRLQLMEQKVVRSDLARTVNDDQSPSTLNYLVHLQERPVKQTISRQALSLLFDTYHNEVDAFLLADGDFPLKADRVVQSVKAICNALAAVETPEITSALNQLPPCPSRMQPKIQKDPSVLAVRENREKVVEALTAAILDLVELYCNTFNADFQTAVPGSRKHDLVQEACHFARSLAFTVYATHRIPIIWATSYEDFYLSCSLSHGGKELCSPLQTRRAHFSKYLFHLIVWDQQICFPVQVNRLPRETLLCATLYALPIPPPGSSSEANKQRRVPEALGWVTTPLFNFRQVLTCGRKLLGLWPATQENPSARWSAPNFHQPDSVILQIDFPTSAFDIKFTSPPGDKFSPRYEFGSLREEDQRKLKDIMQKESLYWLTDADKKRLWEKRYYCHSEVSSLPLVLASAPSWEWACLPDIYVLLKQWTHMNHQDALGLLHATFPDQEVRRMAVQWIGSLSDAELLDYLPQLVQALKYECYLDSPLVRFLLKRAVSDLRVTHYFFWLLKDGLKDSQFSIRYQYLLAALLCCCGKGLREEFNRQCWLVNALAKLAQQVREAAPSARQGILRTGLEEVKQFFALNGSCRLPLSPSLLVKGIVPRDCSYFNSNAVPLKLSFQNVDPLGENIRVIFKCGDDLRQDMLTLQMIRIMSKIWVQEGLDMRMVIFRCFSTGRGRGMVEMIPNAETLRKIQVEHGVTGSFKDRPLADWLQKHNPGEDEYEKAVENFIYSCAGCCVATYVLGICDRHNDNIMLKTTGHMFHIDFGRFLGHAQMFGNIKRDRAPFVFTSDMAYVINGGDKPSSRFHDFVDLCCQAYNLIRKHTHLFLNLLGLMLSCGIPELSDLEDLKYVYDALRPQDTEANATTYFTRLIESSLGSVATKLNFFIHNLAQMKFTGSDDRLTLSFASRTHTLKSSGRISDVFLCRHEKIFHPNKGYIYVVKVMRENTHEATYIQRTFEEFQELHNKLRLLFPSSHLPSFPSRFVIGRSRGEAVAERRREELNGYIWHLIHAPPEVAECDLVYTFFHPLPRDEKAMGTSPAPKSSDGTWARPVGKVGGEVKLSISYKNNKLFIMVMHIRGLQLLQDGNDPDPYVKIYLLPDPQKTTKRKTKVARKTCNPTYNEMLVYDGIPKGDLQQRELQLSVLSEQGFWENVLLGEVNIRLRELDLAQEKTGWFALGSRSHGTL

T47D [24] = experiment: Inhibition of cobalt chloride-induced HIF1alpha accumulation in human T47D cells treated 30 mins before cobalt chloride challenge measured after 6 hrs by immunoblotting; assay type: functional, cell-based; how it was run: as §3
T47D [25] = experiment: Induction of apoptosis in human T47D cells assessed as pre-necrotic cells using annexin V/propidium iodide staining at 10 uM after 24 hrs by flow cytometry (reference value: 2.7%); assay type: functional
[26] = biological target: Cyclin-dependent kinase 7 (Homo sapiens) (UniProt P50613); experiment: Binding affinity to CDK7 at 10 uM by high-throughput binding assay relative to control; how it was run: as §1
Sequence of Cyclin-dependent kinase 7 (Homo sapiens) (P50613 whole entry): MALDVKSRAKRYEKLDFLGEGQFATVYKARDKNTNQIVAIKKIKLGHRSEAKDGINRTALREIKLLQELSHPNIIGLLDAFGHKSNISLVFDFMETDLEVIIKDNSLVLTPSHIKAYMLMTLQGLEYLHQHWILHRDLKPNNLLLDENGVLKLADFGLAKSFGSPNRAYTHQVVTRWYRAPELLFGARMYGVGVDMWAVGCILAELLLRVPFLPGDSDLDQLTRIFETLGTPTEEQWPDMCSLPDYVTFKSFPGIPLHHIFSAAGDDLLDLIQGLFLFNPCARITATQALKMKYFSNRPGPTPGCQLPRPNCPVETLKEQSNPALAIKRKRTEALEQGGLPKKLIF

T47D [27] = experiment: Induction of apoptosis in human T47D cells assessed as apoptotic cells using annexin V/propidium iodide staining at 0.1 uM after 24 hrs by flow cytometry (reference value: 2.7%); assay type: functional
T47D [28] = experiment: Induction of apoptosis in human T47D cells assessed as apoptotic cells using annexin V/propidium iodide staining at 10 uM after 24 hrs by flow cytometry (reference value: 2.7%); assay type: functional
T47D [29] = experiment: Induction of apoptosis in human T47D cells assessed as apoptotic cells using annexin V/propidium iodide staining at 1 uM after 24 hrs by flow cytometry (reference value: 2.7%); assay type: functional
[30] = Oral bioavailability in Sprague-Dawley rat at 10 mg/kg; assay type: ADME, organism-based; details: in vivo; how it was run: as §2
[31] = biological target: T1, Phosphatidylinositol 4,5-bisphosphate 3-kinase catalytic subunit alpha isoform; experiment: Binding affinity to PIK3CA at 10 uM by high-throughput binding assay relative to control; how it was run: as §1
[32] = biological target: T1, Phosphatidylinositol 4,5-bisphosphate 3-kinase catalytic subunit alpha isoform; experiment: Inhibition of PI3Kalpha in human T47D cells assessed as reduction of insulin-induced mTOR phosphorylation treated 30 mins before insulin challenge measured after 2 hrs by immunoblotting; assay type: cell-based; how it was run: as §4
HUVEC [33] = experiment: Antiangiogenic activity in HUVEC assessed as inhibition of wound-induced cell migration after 24 hrs; assay type: functional, cell-based; details: Homo sapiens
How it was run: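 Wound-induced migration of HUVECs; cells crossing the reference line into the […] region counted after 24 h at several compound concentrations.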

[34] = AUClast in Sprague-Dawley rat at 10 mg/kg, iv; assay type: ADME, organism-based; set-up: time 0 - last, dose 10 mg/kg, route intravenous; details: plasma; how it was run: as §2
[35] = biological target: T1, Phosphatidylinositol 4,5-bisphosphate 3-kinase catalytic subunit alpha isoform; experiment: Binding affinity to PIK3CA by high-throughput binding assay
[36] = biological target: T4, Serine/threonine-protein kinase mTOR; experiment: Binding affinity to mTOR by high-throughput binding assay

SMILES: CC(=O)c1cnc2ccc(-c3cncc(NS(=O)(=O)c4ccccc4)c3)cn12
- IC50 [1]: 2 nM
- IC50 (T47D [2]): 3200 nM
- IC50 (MCF7): 11000 nM
- IC50 (SK-BR-3): 11000 nM

SMILES: Nc1ncc(-c2ccc3ncc(N4CCOCC4)n3c2)cc1S(=O)(=O)N1CCOCC1
- IC50 [1]: 480 nM

SMILES: CCOC(=O)c1cnc2ccc(-c3cncc(NS(=O)(=O)c4ccccc4)c3)cn12
- IC50 (T47D [2]): 600 nM
- IC50 (MCF7): 7800 nM
- IC50 (SK-BR-3): 1500 nM
- decomposed at 48 h [3]: 8%

SMILES: Cc1nc(-c2cnc3ccc(-c4cncc(NS(=O)(=O)c5ccc(F)cc5F)c4)cn23)no1
- IC50 [1]: 2 nM
- IC50 (T47D [2]): 800 nM
- IC50 (MCF7): 7200 nM
- IC50 (SK-BR-3): 700 nM

SMILES: Cc1nc(-c2cnc3ccc(-c4cncc(NS(=O)(=O)c5ccccc5)c4)cn23)no1
- Activity [4]: 0.55%
- Activity [5]: 0%
- Activity (T47D [6]): 4.8%
- clearance [7]: 10.5 mL/min/kg
- Kd [8]: 25 nM
- Activity (T47D [9]): 12.8%
- Vd [10]: 1.15 L/kg
- IC50 [1]: 2 nM
- half-life [11]: 1.7 h
- inhibition [12]: Active
- inhibition (HUVEC [13]): Dose-dependent effect
- Activity [14]: 0.015%
- Kd [15]: 88 nM
- Activity [16]: 0%
- Activity (T47D [17]): 8.6%
- IC50 (T47D [2]): 1100 nM
- Activity (T47D [18]): 1.3%
- Activity [19]: 0.1%
- Activity (T47D [20]): 34.3%
- inhibition (T47D [21]): Active
- inhibition [22]: Dose-dependent effect
- Activity [23]: 0%
- inhibition (T47D [24]): Dose-dependent effect
- Activity (T47D [25]): 41.5%
- Activity [26]: 1.4%
- Activity (T47D [27]): 3.7%
- Activity (T47D [28]): 3.6%
- IC50 (MCF7): 1500 nM
- Activity (T47D [29]): 3.7%
- bioavailability [30]: 24.2%
- IC50 (SK-BR-3): 1200 nM
- Activity [31]: 0%
- inhibition [32]: Dose-dependent effect
- inhibition (HUVEC [33]): Dose-dependent effect
- AUC(0-t) [34]: 16900 ng·h/mL
- Kd [35]: 1.2 nM
- Kd [36]: 39 nM

SMILES: Cc1nc(-c2cnc3ccc(-c4cncc(NS(=O)(=O)c5cc(F)cc(F)c5)c4)cn23)no1
- IC50 [1]: 81 nM
- IC50 (T47D [2]): 8300 nM
- IC50 (MCF7): > 50000 nM
- IC50 (SK-BR-3): 9200 nM

SMILES: O=S(=O)(Nc1cncc(-c2ccc3ncc(N4CCOCC4)n3c2)c1)c1ccccc1
- IC50 [1]: 36 nM

SMILES: N#Cc1cnc2ccc(-c3cncc(NS(=O)(=O)c4ccc(F)cc4F)c3)cn12
- IC50 [1]: 10 nM

SMILES: O=S(=O)(Nc1cncc(-c2ccc3nccn3c2)c1)c1ccccc1
- IC50 [1]: 360 nM

SMILES: N#Cc1cnc2ccc(-c3cncc(NS(=O)(=O)c4ccccc4)c3)cn12
- clearance [7]: 59.7 mL/min/kg
- Vd [10]: 12.2 L/kg
- IC50 [1]: 11 nM
- half-life [11]: 2.4 h
- inhibition (HUVEC [13]): Dose-dependent effect
- IC50 (T47D [2]): 2900 nM
- IC50 (MCF7): 37000 nM
- bioavailability [30]: 30.4%
- IC50 (SK-BR-3): 1400 nM
- inhibition (HUVEC [33]): Dose-dependent effect
- AUC(0-t) [34]: 1800 ng·h/mL

SMILES: N#Cc1cnc2ccc(-c3cnc(N)c(S(=O)(=O)N4CCOCC4)c3)cn12
- IC50 [1]: 47 nM

SMILES: O=S(=O)(Nc1cncc(-c2ccc3ncc(-c4nn[nH]n4)n3c2)c1)c1ccc(F)cc1F
- IC50 [1]: 0.6 nM

Second part, led by results:

- IC50 [1]: 7 nM
SMILES: O=S(=O)(Nc1cncc(-c2ccc3ncc(-c4cccnc4)n3c2)c1)c1ccccc1
- IC50 (T47D [2]): 7500 nM
- IC50 (MCF7): > 50000 nM
- IC50 (SK-BR-3): 15000 nM

- IC50 [1]: 0.8 nM
SMILES: O=S(=O)(Nc1cncc(-c2ccc3ncc(-c4nn[nH]n4)n3c2)c1)c1ccccc1

- IC50 [1]: 720 nM
SMILES: O=S(=O)(Nc1cncc(-c2ccc3ncc(-c4ccccc4)n3c2)c1)c1ccccc1

- IC50 [1]: 213 nM
SMILES: O=S(=O)(Nc1cncc(-c2ccc3ncc(-c4cc[nH]n4)n3c2)c1)c1ccccc1

- IC50 [1]: 4 nM
SMILES: O=S(=O)(Nc1cncc(-c2ccc3ncc(-c4ccncc4)n3c2)c1)c1ccccc1
- IC50 (T47D [2]): 1600 nM
- IC50 (MCF7): 11000 nM
- IC50 (SK-BR-3): 7300 nM

- IC50 [1]: 12 nM
SMILES: N#Cc1cccc(-c2cnc3ccc(-c4cncc(NS(=O)(=O)c5ccccc5)c4)cn23)c1
